This passage reports Activity and inhibition results from ChEMBL document CHEMBL4020823, “Highly Selective, Potent, and Oral mTOR Inhibitor for Treatment of Cancer as Autophagy Inducer” (J Med Chem, 2018).

Assay [1] concerns Mus musculus. Nature of the assay: Down regulation of 4E-BP1 phosphorylation at Thr37/46 residues in human T47D cells xenografted in BALB/c nude mouse administered via oral gavage after 3 weeks by hematoxylin and eosine staining based light microscopic assay. In kind it is functional, cell-based. A digest of the protocol: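 Tumours from the oral 3-week T-47D xenograft study were formalin-fixed, paraffin-embedded and cut into 5 μm sections. Sections were deparaffinized, rehydrated and incubated overnight at 4 °C with phospho-specific primary antibody at 1:100. Biotin secondary was applied for 1 h at room temperature, then ABC-peroxidase/DAB with hematoxylin counterstain. Sections were viewed by light microscopy.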

In assay [2] the target is Phosphatidylinositol 4,5-bisphosphate 3-kinase catalytic subunit gamma isoform (Homo sapiens) (UniProt P48736). Nature of the assay: Inhibition of full length recombinant human PI3K p120gamma at 1 uM relative to control. A digest of the protocol: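 Eurofins KinaseProfiler panel with compound at a single 1 μM concentration. ATP at the Km of each kinase. Result is % inhibition, mean of two independent experiments.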
Phosphatidylinositol 4,5-bisphosphate 3-kinase catalytic subunit gamma isoform (Homo sapiens), sequence (P48736 whole entry, looked up, canonical isoform): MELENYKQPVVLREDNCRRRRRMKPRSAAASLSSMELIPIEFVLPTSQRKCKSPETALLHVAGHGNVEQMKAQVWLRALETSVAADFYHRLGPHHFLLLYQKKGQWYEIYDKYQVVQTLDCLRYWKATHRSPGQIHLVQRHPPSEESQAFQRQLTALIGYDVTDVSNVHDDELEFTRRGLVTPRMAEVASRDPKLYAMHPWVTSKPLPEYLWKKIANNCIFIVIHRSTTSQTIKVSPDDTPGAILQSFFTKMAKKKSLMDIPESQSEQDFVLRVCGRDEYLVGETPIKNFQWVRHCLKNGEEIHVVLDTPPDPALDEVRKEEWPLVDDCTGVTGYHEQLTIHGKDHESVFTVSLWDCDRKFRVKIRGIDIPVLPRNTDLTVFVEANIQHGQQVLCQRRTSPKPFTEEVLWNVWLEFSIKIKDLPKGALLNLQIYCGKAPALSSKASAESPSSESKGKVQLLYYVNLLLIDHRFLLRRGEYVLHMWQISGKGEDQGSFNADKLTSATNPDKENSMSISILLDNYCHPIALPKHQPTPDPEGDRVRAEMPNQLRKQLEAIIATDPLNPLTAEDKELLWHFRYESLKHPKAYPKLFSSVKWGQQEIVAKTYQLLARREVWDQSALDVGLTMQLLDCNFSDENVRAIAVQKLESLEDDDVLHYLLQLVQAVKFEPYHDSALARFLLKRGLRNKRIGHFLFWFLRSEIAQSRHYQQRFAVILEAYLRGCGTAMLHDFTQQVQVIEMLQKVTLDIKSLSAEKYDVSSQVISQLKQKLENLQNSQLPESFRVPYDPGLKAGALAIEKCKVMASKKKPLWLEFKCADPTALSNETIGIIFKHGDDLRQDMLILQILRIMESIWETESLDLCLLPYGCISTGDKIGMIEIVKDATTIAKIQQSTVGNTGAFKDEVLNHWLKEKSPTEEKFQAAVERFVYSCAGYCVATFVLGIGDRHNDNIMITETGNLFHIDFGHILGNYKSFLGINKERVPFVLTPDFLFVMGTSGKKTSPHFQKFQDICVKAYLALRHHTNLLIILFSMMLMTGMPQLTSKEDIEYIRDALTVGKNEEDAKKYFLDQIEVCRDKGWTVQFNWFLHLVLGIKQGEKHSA

For the compound `N#CCN1CCC(n2c(=O)cnc3cnc4ccc(-c5ccc(N)nc5)cc4c32)CC1`, the Activity result in assay [1] is “Dose-dependent effect”. In addition, in assay [2], the inhibition worked out at 4%.
